Test results: ChEMBL document CHEMBL3593159, “Identification of 5-nitrofuran-2-amide derivatives that induce apoptosis in triple negative breast cancer cells by activating C/EBP-homologous protein expression” (Bioorg Med Chem, 2015)

Key:
HCC1806 = assay: Cytotoxicity against human HCC1806 cells assessed as reduction in cell viability incubated for 3 days by cell-titer-Glo reagent based assay; assay type: functional; conditions: for IC50: HCC1806, 72 h
Procedure, shortened: (§1)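 Viability by CellTiter-Glo (ATP read-out). Cells plated at 3 × 10³/well in 384-well format overnight, then exposed to compound over a range (0.125–20 µM for initial series) for 3 d in RPMI 1640 with 10% FBS at 37°C, 5% CO₂. IC₅₀ fitted from dose–response curve.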

HCC1143 = assay: Cytotoxicity against human HCC1143 cells assessed as reduction in cell viability incubated for 3 days by cell-titer-Glo reagent based assay; assay type: functional; conditions: for IC50: HCC1143, 72 h; procedure, shortened: as §1
HCC38 = assay: Cytotoxicity against human HCC38 cells assessed as reduction in cell viability incubated for 3 days by cell-titer-Glo reagent based assay; assay type: functional; conditions: for IC50: HCC38, 72 h; procedure, shortened: as §1
HEK-293T = assay: Increase in CHOP expression in HEK293T cells stably transfected with luciferase gene at 10 uM incubated for 24 hrs by luciferase reporter gene assay; assay type: functional, Homo sapiens
Procedure, shortened: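 HEK293T cells stably carrying CHOP-, ERSE- or UPRE-luciferase reporters plated 7 × 10³/well in 384-well plates, after 16 h given compound (10 µM), tunicamycin 1 µg/mL or DMSO for 24 h; luciferase by Bright-Glo. Means of 4 replicate wells, representative of 3 experiments.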

HEK293 = assay: Increase in CHOP mRNA expression in HEK293 cells at 10 uM incubated for 24 hrs by qRT-PCR method; assay type: functional, Homo sapiens
Procedure, shortened: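 HEK293 cells given 10 µM compound or DMSO for 24 h; CHOP mRNA by qRT-PCR. Means of 3 replicate wells, 3 independent experiments, Student's t-test vs control.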

SMILES	IC50 (HCC1806) [µM]	IC50 (HCC1143) [µM]	IC50 (HCC38) [µM]	also measured
CCc1ccc(NC(=O)c2ccc([N+](=O)[O-])o2)cc1	5	–	–	–
O=C(Nc1ccc(N2CCOCC2)c(Cl)c1)c1ccc([N+](=O)[O-])o1	2.6	2.5	2	–
O=C(Nc1cccc(OC(F)(F)F)c1)c1ccc([N+](=O)[O-])o1	19.6	–	–	–
O=C(Nc1ccc(N2CCN(Cc3ccccc3F)CC2)cc1)c1ccc([N+](=O)[O-])o1	3	3.8	1.9	–
O=C(Nc1cc(C(F)(F)F)ccc1Cl)c1ccc([N+](=O)[O-])o1	5.1	–	–	–
O=C(Nc1ccc(N2CCOCC2)cc1)c1ccc([N+](=O)[O-])o1	1.5	2.3	3.1	–
CCC1CCN(c2ccc(NC(=O)c3ccco3)cc2Cl)CC1	> 40	–	–	–
O=C(Nc1ccc(N2CCCCC2)c(F)c1)c1ccco1	> 40	–	–	–
O=C(Nc1ccc(I)cc1)c1ccc([N+](=O)[O-])o1	6.2	9.5	8.7	fold change (FC) (HEK-293T): 24; fold change (FC) (HEK293): 30; Activity (HCC1806): Dose-dependent effect; Activity (HCC1143): Dose-dependent effect; Activity (HCC38): Dose-dependent effect
O=C(Nc1ccc(N2CCOCC2)c(Br)c1)c1ccco1	> 40	–	–	–
Cc1ccc(NC(=O)c2ccc([N+](=O)[O-])o2)cc1	6.7	–	–	–
